The record followed here is ChEMBL document CHEMBL4765423, “Antikinetoplastid SAR study in 3-nitroimidazopyridine series: Identification of a novel non-genotoxic and potent anti-T. b. brucei hit-compound with improved pharmacokinetic properties” (Eur J Med Chem, 2020).

One series addresses Albumin (Homo sapiens, UniProt P02768). Briefly: Binding affinity to human albumin incubated for 4 hrs by LC-MS analysis. It is filed as ADME. To be noted: read-out: PB (converted).
A short description of series [1]: Selectivity index, ratio of CC50 for human HepG2 cells to EC50 for Trypanosoma brucei brucei trypomastigotes AnTat 1.9. The class given is toxicity. To be noted: read-out: Ratio CC50/EC50.
Series [2] concerns Leishmania donovani. Briefly: Antileishmanial activity against Leishmania donovani MHOM/IN/00/DEVI promastigotes assessed as inhibition of parasitic metabolic activity measured after 72 hrs by MTT assay. The class given is functional, organism-based. The gist of the method:
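Log-phase promastigotes at 10⁶/mL were grown in Schneider's medium with 20% FCS at 27 °C. Compound was added from DMSO stock (final <0.5% v/v), in duplicate, for 72 h. Metabolic activity was read by MTT (4 h, 27 °C) and absorbance at 570 nm. EC50 came from non-linear dose-response regression, as the mean of ≥3 independent experiments.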
In general terms: Tetrazolium assays rely on reduction of a dye to a coloured formazan, in cell work by metabolically active cells.

Series [3] in a line: Cytotoxicity against human HepG2 cells assessed as reduction in cell viability after 72 hrs by MTT assay. It is filed as cell-based. The gist of the method:
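MTT was applied at 0.5 mg/mL for 2 h, formazan was dissolved in DMSO, and absorbance read at 570 nm with a 630 nm reference. Doxorubicin was the positive control. CC50 was taken from the dose-response curve, as the mean of three experiments.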

In a further series the test system is Leishmania infantum. In words: Antileishmanial activity against Leishmania infantum MHOM/MA/67/ITMAP-263 axenic amastigotes assessed as inhibition of parasitic metabolic activity incubated for 48 hrs by steady Glow reagent based luminescence assay. The class given is functional, organism-based. To be noted: MHOM/MA/67/ITMAP-263, 48 h. The method in brief:
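Luciferase-expressing promastigotes were acidified (pH 5.4, 24 h, 24 °C) and then held 24 h at 37 °C to give axenic amastigotes. These were used at 2×10⁶/mL with compound (DMSO <0.5%), in duplicate, for 48 h at 37 °C. Luciferase luminescence was read. EC50 came from non-linear regression, as the mean of three independent experiments.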

Series [4] deals with Trypanosoma brucei brucei. In words: Antitrypanosomal activity against bloodstream form Trypanosoma brucei brucei AnTat 1.9 trypomastigotes assessed as reduction in parasite viability incubated for 69 hrs by Alamar Blue dye based assay. To be noted: AnTat 1.9, 69 h. It is filed as functional, organism-based. The method in brief: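 BSF parasites were cultured in MEM/Baltz medium with 20% heat-inactivated horse serum, mercaptoethanol, L-cysteine and bathocuproine, at 37 °C and 5% CO₂. Cells were seeded at 2000 parasites/100 µL with compound from DMSO, in duplicate, for 69 h. Alamar Blue was added for 5 h and fluorescence read (ex 530/em 590 nm). EC50 came from non-linear regression over three independent experiments.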

Series [5] can be described thus: Microsomal stability in CD-1 mouse liver microsomes assessed as half life in presence of NADP measured up to 40 mins by LC-MS analysis. It is filed as ADME, Microsome. The gist of the method:
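Compound was incubated in duplicate with female CD-1 mouse microsomes at 37 °C in 50 mM phosphate, pH 7.4. An NADP-regenerating system was present (MgCl₂ 5 mM, NADP 1 mM, G6PDH 0.4 U/mL, G6P 5 mM).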
On the technique in general: Microsomes from liver hold many membrane-bound enzymes, among them those of drug oxidation.

Series [6] in a line: Selectivity index, ratio of CC50 for human HepG2 cells to EC50 for antileishmanial activity against Leishmania donovani MHOM/IN/00/DEVI promastigotes. It is filed as toxicity. To be noted: read-out: Ratio CC50/EC50.
The nature of series [7]: Selectivity index, ratio of CC50 for human HepG2 cells to EC50 for antileishmanial activity against Leishmania infantum MHOM/MA/67/ITMAP-263 axenic amastigotes. To be noted: read-out: Ratio CC50/EC50. It is filed as toxicity.
A short description of series [8]: Electrochemical behavior of the compound assessed as redox potential corrected toward normal hydrogen electrode by cyclic voltammetry.
Series [9] is described as follows: Aqueous solubility of compound. It is filed as physicochemical. To be noted: buffer.
Series [10] deals with Leishmania donovani. Briefly: Antileishmanial activity against Leishmania donovani amastigotes infected in human THP1 cells assessed as reduction in parasite infection treated with compound at 24 hrs post infection and measured after 120 hrs by Giemsa staining-based assay. To be noted: THP-1. It is filed as functional, organism-based. The gist of the method:
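THP-1 cells were differentiated with PMA (50 ng/mL, 48 h). They were infected 10:1 with promastigotes acidified at pH 5.4, for 24 h. Compound was added (DMSO <0.5%), in duplicate, and cells were incubated 120 h at 37 °C, 5% CO₂. Cells were methanol-fixed and Giemsa-stained, and ≥200 cells were counted for % infected macrophages. IC50 came from regression, as the mean of ≥3 experiments.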

A short description of series [11]: Permeability of the compound in pH 7.4 Prisma HT buffer at 100 uM incubated for 4 hrs by PAMPA-BBB assay method. On the technique in general: In PAMPA a lipid-coated filter parts donor from acceptor wells.

Sequence of Albumin (P02768 whole entry): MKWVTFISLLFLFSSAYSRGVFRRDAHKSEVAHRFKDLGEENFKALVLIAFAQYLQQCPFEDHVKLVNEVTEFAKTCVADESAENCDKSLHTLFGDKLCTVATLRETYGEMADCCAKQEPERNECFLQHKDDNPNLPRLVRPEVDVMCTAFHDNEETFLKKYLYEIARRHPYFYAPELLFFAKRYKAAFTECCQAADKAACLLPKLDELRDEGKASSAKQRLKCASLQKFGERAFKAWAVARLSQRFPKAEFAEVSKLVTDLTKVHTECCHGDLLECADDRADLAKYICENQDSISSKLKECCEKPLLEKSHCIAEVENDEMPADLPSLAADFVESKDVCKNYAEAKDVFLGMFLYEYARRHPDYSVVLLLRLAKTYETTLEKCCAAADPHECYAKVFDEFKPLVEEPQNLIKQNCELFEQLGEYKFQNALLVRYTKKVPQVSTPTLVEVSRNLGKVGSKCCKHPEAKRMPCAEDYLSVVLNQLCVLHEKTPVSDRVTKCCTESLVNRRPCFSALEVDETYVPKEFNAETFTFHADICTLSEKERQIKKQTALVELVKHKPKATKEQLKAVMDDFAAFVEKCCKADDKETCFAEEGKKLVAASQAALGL

Take `CS(=O)(=O)Cc1nc2c(Sc3ccc(Cl)cc3)cc(Cl)cn2c1[N+](=O)[O-]`: the fraction unbound at 4 h at Albumin is 0.011. For the same compound, the selectivity ratio is > 466 in series [1], > 26 in [6] and > 3 in series [7]. Moreover, the EC50 is 1200 nM with Leishmania donovani [2], 10.3 µM with Leishmania infantum and 67 nM in series [4]. Further, the CC50 at 72 h in [3] is > 31.2 µM. In addition, the half-life in series [5] worked out at 12 min.

For `O=[N+]([O-])c1c(CS(=O)(=O)c2ccccc2)nc2c(Br)cc(Cl)cn12`, on Albumin, the fraction unbound at 4 h is 0.035. In addition, the Activity in [8] was -0.65 V. Besides, the half-life in series [5] is 12 min.

As to `O=[N+]([O-])c1c(CS(=O)(=O)c2cccnc2)nc2c(Br)cc(Cl)cn12`, the solubility result in [9] is “Soluble”. For the same compound, the fraction unbound at 4 h on Albumin is 0.13. Besides, the selectivity ratio in series [1] is > 2500; in series [6], > 78; in [7], > 0.8. Moreover, the results for the EC50 (in the series on Leishmania donovani [2]; in the series on Leishmania infantum; in [4]) were 800 nM, 77.8 µM and 25 nM, respectively. For the same compound, the CC50 at 72 h in series [3] is > 62.5 µM. Besides, the half-life in series [5] is 27 min.

With `COc1ccc(Nc2cc(Cl)cn3c([N+](=O)[O-])c(CS(=O)(=O)c4ccccc4)nc23)cc1`, the solubility entry in series [9] is reported as “Insoluble”. For the same compound, in [3], the CC50 at 72 h was > 3.9 µM.

With `O=[N+]([O-])c1c(CSc2ccccc2)nc2c(Br)cc(Cl)cn12`, the Activity in [8] was -0.7 V. Also, the EC50 in the series with Leishmania donovani [2] was > 12500 nM; with Leishmania infantum, 17.8 µM; in series [4], > 50000 nM. In series [3], the CC50 at 72 h was > 31.2 µM. Further, in series [7], the selectivity ratio is > 1.8.

`O=[N+]([O-])c1c(CS(=O)(=O)C2CCCCC2)nc2c(Sc3ccc(Cl)cc3)cc(Cl)cn12`: the selectivity ratio was > 20.8 in [1], > 16.4 in series [6] and > 19.5 in series [7]. The EC50 in the series with Leishmania donovani [10] was > 10 µM; with Leishmania donovani [2], 1900 nM; with Leishmania infantum it was 1.6 µM; in series [4], 1500 nM. The CC50 at 72 h in series [3] was > 31.2 µM.

Take `Cc1cc(Sc2ccc(Cl)cc2)c2nc(CS(=O)(=O)c3ccccc3)c([N+](=O)[O-])n2c1`: the selectivity ratio in series [1] was > 34.7; in [6] it was > 24; in [7], 12.5. For the same compound, the Activity in series [8] was -0.76 V. The values for the EC50 (in the series on Leishmania donovani [2]; with Leishmania infantum; in series [4]) were 2600 nM, 5 µM and 1800 nM, respectively. Also, the CC50 at 72 h in series [3] is > 62.5 µM.

Consider `O=[N+]([O-])c1c(CS(=O)(=O)c2ccccc2)nc2c([Se]c3ccc(Cl)cc3)cc(Cl)cn12`, for which, in [9], the solubility entry was “Insoluble”. The selectivity ratio in series [1] is > 26; in series [6], > 11.1; in [7] it was > 8.7. Besides, the EC50 is 700 nM in the series on Leishmania donovani [2], 0.9 µM in the series on Leishmania infantum and 300 nM in [4]. Moreover, the CC50 at 72 h in [3] was > 7.8 µM.

As for `O=[N+]([O-])c1c(CS(=O)(=O)c2ccccc2)nc2c(Nc3ccc(Cl)cc3)cc(Cl)cn12`, the solubility result in series [9] was “Insoluble”. Moreover, the CC50 at 72 h in [3] was > 3.9 µM.

In [11], `Cn1c(=O)c2[nH]cnc2n(C)c1=O.O` [THEOPHYLLINE] gave an apparent permeability (Papp) at 4 h, 100 µM of 0.47 ×10⁻⁶ cm/s.

On to `CSCc1nc2c(Br)cc(Cl)cn2c1[N+](=O)[O-]`, for which, in series [9], the solubility entry is “Insoluble”. Besides, in series [1], the selectivity ratio is > 7.1. In series [3], the CC50 at 72 h is > 15.6 µM. Moreover, the EC50 in [4] amounted to 2200 nM.

For `O=[N+]([O-])c1cnc2c(Sc3ccc(Cl)cc3)cc(Cl)cn12`, the solubility result in series [9] was “Insoluble”. The selectivity ratio was > 92.8 in [1] and > 3.1 in series [6]. In series [8], the Activity is listed as -0.74 V. Besides, the results for the EC50 (in the series on Leishmania donovani [2]; in series [4]) were 2500 nM and 85 nM, respectively. The cytotoxic concentration (CC50) at 72 h in series [3] is > 7.8 µM.

With `O=[N+]([O-])c1c(CS(=O)(=O)c2ccccc2)nc2c(Nc3ccccc3)cc(Cl)cn12`, the solubility entry in [9] is “Insoluble”. In series [8], the Activity is on record as -0.69 V. In series [3], the CC50 at 72 h was > 3.9 µM.

Turning to `O=[N+]([O-])c1c(CS(=O)(=O)c2cccnc2)nc2c(Sc3ccc(Cl)cc3)cc(Cl)cn12`, the selectivity ratio in [1] is > 26; in series [6], > 62.4; in series [7], > 39. Also, the EC50 with Leishmania donovani [10] is > 10 µM; with Leishmania donovani [2], 500 nM; with Leishmania infantum, 0.8 µM; in [4], 1200 nM. Further, the half-maximal cytotoxic concentration (CC50) at 72 h in series [3] is > 31.2 µM.

The term EC50 denotes the concentration at which the effect is half-maximal. Broadly, the CC50 is the concentration that lowers cell viability or growth by half. A word on the half-life: it is how long it takes for the measured level to halve. What is called Papp is the rate of passage across a membrane or cell layer, normalised by area and donor concentration. Read a low Papp as poor permeation.
